{"data": "Assay results of several laboratories", "organism": "Staphylococcus aureus", "effect on": "microbial growth", "note": "Compare with care: the assays were run in different laboratories."}
{"SMILES": "C/C(=C\\C(=O)OCCCCCCCCC(=O)O)C[C@@H]1OC[C@H](C[C@@H]2O[C@H]2[C@@H](C)[C@H](C)O)[C@@H](O)[C@H]1O", "strain": "MRSA", "notes": "drug-resistant strain", "MIC": "0.5 µM"}
{"SMILES": "COc1cc(Cc2cnc(N)nc2N)cc(OC)c1OC", "technique": "broth dilution", "MIC": "~16.6 µM"}
{"SMILES": "Cc1ccc2[nH]c3c(c2c1)CCCC3NCCc1ccc(Br)cc1 (centres unmarked)", "technique": "broth dilution", "strain": "VISA", "MIC": "4 mg/L"}
{"SMILES": "CNC(=O)c1cc(Oc2ccc(NC(=O)Nc3cccc(C(F)(F)F)c3)cc2)ccn1", "strain": "NCTC8325", "MIC": "> 100 µM"}
{"SMILES": "O=[N+]([O-])c1cccc(-c2nc3ccccc3[nH]2)c1", "technique": "broth dilution", "strain": "ATCC43300 MRSA", "notes": "drug-resistant strain", "MIC": "64 mg/L"}
{"SMILES": "COC(=O)c1cc(-c2cccc(NC(=S)Nc3ccccc3Cl)c2)on1", "technique": "broth dilution", "strain": "ATCC29213", "MIC": "> 64 mg/L"}
{"SMILES": "COc1cccc(-c2nc3ccc(C)cc3[nH]2)c1", "technique": "broth dilution", "strain": "ATCC43300 MRSA", "notes": "drug-resistant strain", "MIC": "256 mg/L"}
{"SMILES": "O=C(CCCCc1ccccc1)CP(=O)(O)O", "strain": "ATCC33591 MRSA", "notes": "drug-resistant strain", "MIC": "> 200 mg/L"}
{"SMILES": "CC1(C)S[C@@H]2[C@H](NC(=O)[C@H](N)c3ccccc3)C(=O)N2[C@H]1C(=O)O", "strain": "USA300", "MIC": "64 mg/L"}
{"SMILES": "Cc1ccc2nc(-c3cccc([N+](=O)[O-])c3)[nH]c2c1", "technique": "broth dilution", "strain": "ATCC43300 MRSA", "notes": "drug-resistant strain", "MIC": "64 mg/L"}
{"SMILES": "CCCCCC/C=C\\CCCCCCCCCC(=O)NP(=O)(O)O", "strain": "ATCC33591 MRSA", "notes": "drug-resistant strain", "MIC": "200 mg/L"}
{"SMILES": "COC(=O)c1cc(-c2cccc(NC(=S)Nc3cccc(Cl)c3)c2)on1", "technique": "broth dilution", "strain": "ATCC29213", "MIC": "> 64 mg/L"}
{"SMILES": "O=C(CCCCCCCCCCOc1ccccc1)CP(=O)(O)O", "strain": "ATCC33591 MRSA", "notes": "drug-resistant strain", "MIC": "100 mg/L"}
{"SMILES": "CC(c1ccc(Cl)c(Cl)c1)n1cnc2cc3c(cc21)CCC3 (centres unmarked)", "MIC": "3.1 to 6.3 mg/L"}
{"SMILES": "O=C(Nc1cccc(-c2cc(C(=O)O)no2)c1)Nc1ccc(Cl)c(Cl)c1", "technique": "broth dilution", "strain": "ATCC29213", "MIC": "> 64 mg/L"}
{"SMILES": "CCCCCC/C=C\\CCCCCCCCCC(=O)CP(=O)(O)O", "strain": "ATCC33591 MRSA", "notes": "drug-resistant strain", "MIC": "100 mg/L"}
{"SMILES": "C=C(NC(=O)C(=C)NC(=O)c1csc(C2=N[C@@H]3c4csc(n4)[C@H]4NC(=O)c5csc(n5)[C@H]([C@](C)(O)[C@@H](C)O)NC(=O)[C@H]5CSC(=N5)/C(=C/C)NC(=O)[C@H]([C@@H](C)O)NC(=O)c5csc(n5)[C@]3(CC2)NC(=O)[C@H](C)NC(=O)C(=C)NC(=O)[C@H](C)NC(=O)[C@H]([C@@H](C)CC)N[C@@H]2C=Cc3c([C@H](C)O)cc(nc3[C@H]2O)C(=O)O[C@@H]4C)n1)C(N)=O", "strain": "MSSA", "MIC": "0.06 mg/L"}
{"SMILES": "CN[C@H](CC(C)C)C(=O)N[C@H]1C(=O)N[C@@H](CC(N)=O)C(=O)N[C@H]2C(=O)N[C@H]3C(=O)N[C@H](C(=O)N[C@H](C(=O)O)c4cc(O)cc(O)c4-c4cc3ccc4O)[C@H](O)c3ccc(c(Cl)c3)Oc3cc2cc(c3O[C@@H]2O[C@H](CO)[C@@H](O)[C@H](O)[C@H]2O[C@H]2C[C@](C)(N)[C@H](O)[C@H](C)O2)Oc2ccc(cc2Cl)[C@H]1O", "technique": "broth dilution", "strain": "ATCCBAA41", "notes": "drug-resistant strain", "MIC": "1 mg/L"}
{"SMILES": "C[C@H]1COc2c(N3CCN(C)CC3)c(F)cc3c(=O)c(C(=O)O)cn1c23", "technique": "broth dilution", "strain": "ATCC29213", "MIC": "0.125 mg/L"}
{"SMILES": "C=CCn1c(-c2ccc([N+](=O)[O-])cc2)nc2ccc(C)cc21", "technique": "broth dilution", "strain": "ATCC43300 MRSA", "notes": "drug-resistant strain", "MIC": "64 mg/L"}
{"SMILES": "CC1C(=NOCc2cc(-c3ccc(Cl)cc3)no2)CC(c2ccccc2)OC1c1ccccc1 (centres unmarked)", "technique": "broth dilution", "strain": "MTCC96", "time": "24 h", "MIC": "25 mg/L"}
{"SMILES": "O=[N+]([O-])c1ccc(-c2nc3cc(Cl)ccc3[nH]2)o1", "technique": "broth dilution", "strain": "ATCC700699 MRSA", "notes": "drug-resistant strain", "MIC": "2 mg/L"}
{"SMILES": "COC[C@H]1OC(=O)c2coc3c2[C@@]1(C)C1=C(C3=O)[C@@H]2CCC(=O)[C@@]2(C)C[C@H]1OC(C)=O", "strain": "NCTC8325", "MIC": "> 30 µM"}
{"SMILES": "O=C(CCCCC1CCCCC1)CP(=O)(O)O", "strain": "ATCC33591 MRSA", "notes": "drug-resistant strain", "MIC": "> 200 mg/L"}
{"SMILES": "Clc1ccc(-c2nc3ccccc3[nH]2)cc1", "technique": "broth dilution", "strain": "ATCC43300 MRSA", "notes": "drug-resistant strain", "MIC": "128 mg/L"}
{"SMILES": "COC(=O)c1cc(-c2cccc(NC(=O)Nc3cccc(Cl)c3Cl)c2)on1", "technique": "broth dilution", "strain": "ATCC29213", "MIC": "8 to 16 mg/L"}
{"SMILES": "c1cncc(-c2nc3ccccc3[nH]2)c1", "technique": "broth dilution", "strain": "ATCC43300 MRSA", "notes": "drug-resistant strain", "MIC": "256 mg/L"}
{"SMILES": "COC(=O)c1cc(-c2cccc(NC(=S)Nc3ccc(C#N)cc3)c2)on1", "technique": "broth dilution", "strain": "ATCC29213", "MIC": "> 64 mg/L"}
{"SMILES": "CCC(CC)c1cc(CCN2CCCN(Cc3ccc(C(F)(F)F)cc3)CC2)nc(-c2ccncc2)n1", "strain": "ATCCBAA1717", "notes": "drug-resistant strain, clinical isolate", "MIC": "4 mg/L"}
{"SMILES": "CC[C@H](C)C[C@H](C)CCCCCCCCC(=O)N[C@H]1C[C@@H](O)[C@@H](NCCN)NC(=O)[C@@H]2[C@@H](O)CCN2C(=O)[C@H]([C@H](O)CCN)NC(=O)[C@H]([C@H](O)[C@@H](O)c2ccc(O)cc2)NC(=O)[C@@H]2C[C@@H](O)CN2C(=O)[C@H]([C@@H](C)O)NC1=O", "technique": "broth dilution", "strain": "MB2865", "MIC": "> 128 mg/L"}
{"SMILES": "CCCCCCC#Cc1cncc(-c2nnc(SCc3cc([N+](=O)[O-])cc([N+](=O)[O-])c3)n2C)c1", "strain": "MRSA", "notes": "drug-resistant strain", "MIC": "≥ 20 mg/L"}
{"SMILES": "O=[N+]([O-])c1ccc(/C=N/Nc2nc(Nc3ccccc3)nc(Nc3ccccc3)n2)o1", "strain": "ATCC43300", "MIC": "2.4 µM"}
{"SMILES": "CN[C@H](CC(C)C)C(=O)N[C@H]1C(=O)N[C@@H](CC(N)=O)C(=O)N[C@H]2C(=O)N[C@H]3C(=O)N[C@H](C(=O)N[C@H](C(=O)O)c4cc(O)cc(O)c4-c4cc3ccc4O)[C@H](O)c3ccc(c(Cl)c3)Oc3cc2cc(c3O[C@@H]2O[C@H](CO)[C@@H](O)[C@H](O)[C@H]2O[C@H]2C[C@](C)(N)[C@H](O)[C@H](C)O2)Oc2ccc(cc2Cl)[C@H]1O", "strain": "ATCC33592", "notes": "drug-resistant strain", "MIC": "0.39 mg/L"}
{"SMILES": "COc1cccc(OC)c1C(=O)N[C@@H]1C(=O)N2[C@@H]1SC(C)(C)[C@@H]2C(=O)O", "strain": "ATCCBAA1717", "notes": "drug-resistant strain, clinical isolate", "MIC": "> 64 mg/L"}
{"SMILES": "CN[C@H](CC(C)C)C(=O)N[C@H]1C(=O)N[C@@H](CC(N)=O)C(=O)N[C@H]2C(=O)N[C@H]3C(=O)N[C@H](C(=O)N[C@H](C(=O)O)c4cc(O)cc(O)c4-c4cc3ccc4O)[C@H](O)c3ccc(c(Cl)c3)Oc3cc2cc(c3O[C@@H]2O[C@H](CO)[C@@H](O)[C@H](O)[C@H]2O[C@H]2C[C@](C)(N)[C@H](O)[C@H](C)O2)Oc2ccc(cc2Cl)[C@H]1O", "technique": "broth dilution", "strain": "25923", "MIC": "0.78 µM"}
{"SMILES": "[H]/N=C(/N)N[C@H]1[C@H](O)[C@@H](O)[C@H](O[C@@H]2O[C@@H](C)[C@](O)(C=O)[C@H]2O[C@@H]2O[C@@H](CO)[C@H](O)[C@@H](O)[C@@H]2NC)[C@@H](N/C(N)=N\\[H])[C@@H]1O", "strain": "USA300", "MIC": "64 mg/L"}
{"SMILES": "CNC(C)[C@@H]1CC[C@@H](N)[C@@H](O[C@H]2[C@H](O)[C@@H](O[C@H]3OC[C@](C)(O)[C@H](NC)[C@H]3O)[C@H](N)C[C@@H]2N)O1 (some centres unmarked)", "strain": "NCTC8325", "MIC": "0.5 to 1 µM"}
{"SMILES": "Oc1ccccc1-c1nc2ccccc2[nH]1", "technique": "broth dilution", "strain": "ATCC43300 MRSA", "notes": "drug-resistant strain", "MIC": "256 mg/L"}
{"SMILES": "COC(=O)c1cc(-c2cccc(NC(=O)NCc3ccccc3)c2)on1", "technique": "broth dilution", "strain": "ATCC29213", "MIC": "> 64 mg/L"}
{"SMILES": "CC(C)C[C@H](NC(=O)[C@@H](NC(=O)N[C@H](C(=O)O)C(C)C)[C@@H]1CCNC(=N)N1)C(=O)NCCCN[C@H](C(=O)O)[C@H](O[C@@H]1O[C@H](CN)[C@@H](O)[C@H]1O)[C@H]1O[C@@H](n2ccc(=O)[nH]c2=O)[C@H](O)[C@@H]1O", "strain": "NEWMAN", "MIC": "> 80 mg/L"}
{"SMILES": "Cc1ccc2nc(-c3ccc(N(C)C)cc3)[nH]c2c1", "technique": "broth dilution", "strain": "ATCC43300 MRSA", "notes": "drug-resistant strain", "MIC": "128 mg/L"}
{"SMILES": "c1ccc(CCOC2CCCc3c2[nH]c2ccccc32)cc1 (centres unmarked)", "technique": "broth dilution", "strain": "ATCC29213", "MIC": "> 16 mg/L"}
{"SMILES": "CN[C@H](CC(C)C)C(=O)N[C@H]1C(=O)N[C@@H](CC(N)=O)C(=O)N[C@H]2C(=O)N[C@H]3C(=O)N[C@H](C(=O)N[C@H](C(=O)O)c4cc(O)cc(O)c4-c4cc3ccc4O)[C@H](O)c3ccc(c(Cl)c3)Oc3cc2cc(c3O[C@@H]2O[C@H](CO)[C@@H](O)[C@H](O)[C@H]2O[C@H]2C[C@](C)(N)[C@H](O)[C@H](C)O2)Oc2ccc(cc2Cl)[C@H]1O", "strain": "UAMS1", "MIC": "1 mg/L"}
{"SMILES": "CC1=C(C(=O)O)N2C(=O)[C@@H](NC(=O)[C@H](N)C3=CCC=CC3)[C@H]2SC1", "strain": "USA300", "MIC": "128 mg/L"}
{"SMILES": "COC(=O)c1cc(Oc2ccc(NC(=O)Nc3ccc(Cl)c(C(F)(F)F)c3)cc2)ccn1", "strain": "NCTC8325", "MIC": "3 µM"}
{"SMILES": "COC(=O)c1cc(-c2cccc(NC(=O)Nc3cc(OC)ccc3OC)c2)on1", "technique": "broth dilution", "strain": "ATCC29213", "MIC": "> 64 mg/L"}
{"SMILES": "CC1(C)CC[C@]2(C(=O)O)CC[C@]3(C)C(=CC[C@@H]4[C@@]5(C)CC[C@H](O)C(C)(C)[C@@H]5CC[C@]43C)[C@@H]2C1", "strain": "252", "MIC": "256 mg/L"}
